Assay results taken from PMC2673089 (Journal of pharmaceutical sciences, 2008).

What was measured:
MDCK-MDR1 monolayers = assay: Bidirectional transport and verapamil inhibition across MDCK-MDR1 monolayers; type: in vitro ADME
Caco-2 monolayers = assay: Bidirectional transport and verapamil inhibition across Caco-2 monolayers; type: in vitro ADME
[1] = system: pooled human liver microsomes; assay: Metabolism in pooled human liver microsomes; type: in vitro ADME
human CYP2C19 = human CYP2C19 (Homo sapiens, UniProt P33261); assay: Metabolism by recombinant human CYP2C19 Supersomes; type: in vitro ADME
human CYP2D6 = human CYP2D6 (Homo sapiens, UniProt P10635); assay: Metabolism by recombinant human CYP2D6 Supersomes; type: in vitro ADME
human CYP2E1 = human CYP2E1 (Homo sapiens, UniProt P05181); assay: Metabolism by recombinant human CYP2E1 Supersomes; type: in vitro ADME
rat CYP1A2 = target: T1, rat CYP1A2 (Rattus norvegicus, UniProt P04799); assay: Metabolism by recombinant rat CYP1A2 Supersomes; type: in vitro ADME
T1 sequence (P04799 1-513): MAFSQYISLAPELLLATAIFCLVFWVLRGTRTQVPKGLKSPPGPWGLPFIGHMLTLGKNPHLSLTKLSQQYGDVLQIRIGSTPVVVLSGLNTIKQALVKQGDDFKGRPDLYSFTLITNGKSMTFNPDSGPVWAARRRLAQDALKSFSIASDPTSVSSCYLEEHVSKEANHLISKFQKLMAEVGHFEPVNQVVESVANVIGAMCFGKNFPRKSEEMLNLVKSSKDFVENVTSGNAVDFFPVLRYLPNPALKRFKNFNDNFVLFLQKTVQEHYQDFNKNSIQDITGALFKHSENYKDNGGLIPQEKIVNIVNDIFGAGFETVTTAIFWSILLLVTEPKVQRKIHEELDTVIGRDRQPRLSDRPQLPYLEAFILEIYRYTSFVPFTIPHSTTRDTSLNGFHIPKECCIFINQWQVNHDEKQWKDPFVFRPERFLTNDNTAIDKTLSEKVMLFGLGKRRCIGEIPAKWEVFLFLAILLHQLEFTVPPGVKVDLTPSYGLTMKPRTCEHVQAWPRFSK

rat CYP2D1 = target: T2, rat CYP2D1 (Rattus norvegicus, UniProt P10633); assay: Metabolism by recombinant rat CYP2D1 Supersomes; type: in vitro ADME
T2 sequence (P10633 1-504): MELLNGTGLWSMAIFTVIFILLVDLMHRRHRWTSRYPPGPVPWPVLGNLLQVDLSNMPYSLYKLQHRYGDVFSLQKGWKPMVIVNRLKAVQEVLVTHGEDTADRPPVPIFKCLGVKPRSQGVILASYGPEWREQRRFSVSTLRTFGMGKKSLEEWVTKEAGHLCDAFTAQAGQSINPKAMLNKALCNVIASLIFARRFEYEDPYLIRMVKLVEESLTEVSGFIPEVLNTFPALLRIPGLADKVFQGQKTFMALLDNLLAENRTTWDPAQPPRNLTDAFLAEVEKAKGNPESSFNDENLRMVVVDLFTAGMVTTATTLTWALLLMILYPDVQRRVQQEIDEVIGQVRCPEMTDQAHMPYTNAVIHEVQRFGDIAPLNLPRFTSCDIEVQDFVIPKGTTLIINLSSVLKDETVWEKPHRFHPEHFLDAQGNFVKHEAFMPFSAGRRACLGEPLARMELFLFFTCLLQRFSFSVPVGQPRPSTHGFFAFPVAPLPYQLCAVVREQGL

[2] = Pharmacokinetics and brain uptake after i.v. dosing; type: in vivo, male Sprague–Dawley rats; details: for AUC0–1440 min (plasma): noncompartmental analysis
[3] = system: extracellular levels of DA in the nucleus accumbens (NAc); assay: Intracerebral microdialysis of NAc dopamine; type: in vivo, Sprague–Dawley rats; details: for maximal increase of DA: NAc dialysate; for time DA levels remained significantly elevated above basal: post hoc p < 0.05
In short: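 CMA/12 probe (2 mm) was perfused with aCSF at 1 μL/min. Dialysate was collected over 10-min periods to 360 min. DA by HPLC-ECD, as % of mean of four basal samples. Repeated-measures ANOVA, Dunnett vs time zero.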

NET = details: read-out: NET Ki; mean ± SEM; cited from earlier work
muscarinic M1 receptors = details: read-out: M1 Ki; mean ± SEM; cited from earlier work
histamine H1 receptors = details: read-out: H1 Ki; mean ± SEM; cited from earlier work
DA uptake = details: read-out: DA Uptake IC50; mean ± SEM; cited from earlier work
[4] = MDCK-MDR1, 0.1 mM, absence of verapamil, mean ± SD (n = 3)
[5] = 0.1 mM, absence of verapamil, mean ± SD (n = 3)
[6] = population PK estimate (% CV), i.v. 5 and 10 mg/kg combined, n = 54 rats

human CYP2E1, sequence (P05181 whole entry): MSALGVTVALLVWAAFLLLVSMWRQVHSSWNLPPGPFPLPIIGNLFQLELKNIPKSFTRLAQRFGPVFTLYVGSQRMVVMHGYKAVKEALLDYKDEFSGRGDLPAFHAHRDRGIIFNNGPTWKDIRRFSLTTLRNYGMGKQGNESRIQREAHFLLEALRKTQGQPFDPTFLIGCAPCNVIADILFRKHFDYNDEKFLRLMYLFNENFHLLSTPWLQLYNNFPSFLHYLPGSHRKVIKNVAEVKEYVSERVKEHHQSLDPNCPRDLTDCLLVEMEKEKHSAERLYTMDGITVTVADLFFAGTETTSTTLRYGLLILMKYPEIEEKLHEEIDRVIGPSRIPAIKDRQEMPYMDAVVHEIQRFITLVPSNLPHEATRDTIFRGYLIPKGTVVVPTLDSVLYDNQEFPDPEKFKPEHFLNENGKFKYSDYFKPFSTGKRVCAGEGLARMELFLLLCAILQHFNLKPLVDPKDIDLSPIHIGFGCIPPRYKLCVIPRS
human CYP2D6, sequence (P10635 whole entry): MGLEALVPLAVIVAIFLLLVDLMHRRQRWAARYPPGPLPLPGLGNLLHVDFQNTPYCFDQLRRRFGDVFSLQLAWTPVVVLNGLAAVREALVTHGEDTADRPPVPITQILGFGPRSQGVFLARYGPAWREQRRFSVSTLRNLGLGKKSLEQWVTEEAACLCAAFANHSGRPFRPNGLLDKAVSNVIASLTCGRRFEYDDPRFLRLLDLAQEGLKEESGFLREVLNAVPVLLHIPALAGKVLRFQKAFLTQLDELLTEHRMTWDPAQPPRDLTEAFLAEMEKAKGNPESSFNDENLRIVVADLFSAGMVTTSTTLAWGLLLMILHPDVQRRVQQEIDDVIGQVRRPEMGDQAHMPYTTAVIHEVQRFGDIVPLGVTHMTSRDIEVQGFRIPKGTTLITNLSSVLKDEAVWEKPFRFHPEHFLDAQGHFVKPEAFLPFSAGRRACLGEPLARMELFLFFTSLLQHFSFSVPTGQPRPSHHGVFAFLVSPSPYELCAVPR
human CYP2C19, sequence (P33261 whole entry): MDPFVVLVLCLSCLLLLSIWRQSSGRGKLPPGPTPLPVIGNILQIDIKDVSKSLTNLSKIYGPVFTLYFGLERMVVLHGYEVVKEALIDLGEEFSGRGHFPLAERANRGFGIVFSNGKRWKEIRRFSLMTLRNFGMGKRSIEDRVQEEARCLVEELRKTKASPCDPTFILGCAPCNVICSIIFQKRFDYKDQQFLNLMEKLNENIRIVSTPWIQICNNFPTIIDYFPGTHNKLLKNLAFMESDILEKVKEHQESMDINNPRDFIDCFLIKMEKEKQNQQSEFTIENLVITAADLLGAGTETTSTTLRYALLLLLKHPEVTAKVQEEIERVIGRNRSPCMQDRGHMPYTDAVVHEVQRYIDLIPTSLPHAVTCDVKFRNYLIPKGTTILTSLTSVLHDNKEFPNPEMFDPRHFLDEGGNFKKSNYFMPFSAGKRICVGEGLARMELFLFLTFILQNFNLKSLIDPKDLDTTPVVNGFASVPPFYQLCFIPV

CC(C)[C@@H](N)CN1C2CCC1CC(OC(c1ccc(F)cc1)c1ccc(F)cc1)C2 (stereo partly drawn) [GA2-50, N-((R)-2″-amino-3″-methyl-n-butyl)-3α-[(bis-4′-fluorophenyl)methoxy]tropane]
Permeability relative to JHW 025 (MDCK-MDR1 monolayers; MDCK-MDR1): around 6.8 fold | Efflux Ratio (MDCK-MDR1 monolayers; MDCK-MDR1, 0.1 mM, Papp(B-A)/Papp(A-B)): 3.4 | Papp A-B (MDCK-MDR1 monolayers; [4]): 34.01 ± 2.78 × 10^−6 cm/s | Papp B-A (MDCK-MDR1 monolayers; [4]): 116.97 ± 5.23 × 10^−6 cm/s | Enhancement ratio of A-B transport by verapamil (MDCK-MDR1 monolayers; MDCK-MDR1, verapamil 200 μM): 2.3 | P-gp substrate status (MDCK-MDR1 monolayers; polarized transport across MDCK-MDR1 and Caco-2, verapamil-sensitive): substrate for the efflux transporter P-gp | Permeability relative to JHW 025 (Caco-2 monolayers): > 4 fold | Efflux Ratio (Caco-2 monolayers; 0.1 mM, Papp(B-A)/Papp(A-B)): 8.3 | Papp A-B (Caco-2 monolayers; [5]): 1.37 ± 0.08 × 10^−6 cm/s | Papp B-A (Caco-2 monolayers; [5]): 11.36 ± 1.41 × 10^−6 cm/s | Enhancement ratio of A-B transport by verapamil (Caco-2 monolayers; verapamil 200 μM): 3.4 | Intrinsic Clearance ([1]; Pooled HLM 0.8 mg/mL, 4 μM, mean ± SD n = 3): 3.17 ± 1.18 microliters per minute per milligram of protein | Intrinsic clearance, fold lower than 4′,4″-diCl BZT ([1]; pooled human liver microsomes, comparator values ref 26): 4.0 fold | Intrinsic Clearance (human CYP2C19; Human CYP 2C19 50 pmol/mL, 4 μM): 0.10 ± 0.01 (c) microliters per minute per picomole of P450 | Substrate disappearance after 60 min incubation vs control (human CYP2C19; human CYP2C19, 10 μM, 50 pmol/mL P450, p < 0.05): statistically significant disappearance | Intrinsic Clearance (human CYP2D6; Human CYP 2D6 50 pmol/mL, 4 μM): 0.15 ± 0.02 (b) microliters per minute per picomole of P450 | Substrate disappearance after 60 min incubation vs control (human CYP2D6; human CYP2D6, 10 μM, 50 pmol/mL P450, p < 0.05): statistically significant disappearance | Intrinsic Clearance (human CYP2E1; Human CYP 2E1 50 pmol/mL, 4 μM): 0.09 ± 0.02 (c,d) microliters per minute per picomole of P450 | Substrate disappearance after 60 min incubation vs control (human CYP2E1; human CYP2E1, 10 μM, 50 pmol/mL P450, p < 0.05): statistically significant disappearance | Intrinsic Clearance (rat CYP1A2; Rat CYP 1A2 50 pmol/mL, 4 μM): 0.06 ± 0.01 (d) microliters per minute per picomole of P450 | Substrate disappearance after 60 min incubation vs control (rat CYP1A2; rat CYP1A2, 10 μM, 50 pmol/mL P450, p < 0.05): statistically significant disappearance | Intrinsic Clearance (rat CYP2D1; Rat CYP 2D1 50 pmol/mL, 4 μM): 0.11 ± 0.02 (c) microliters per minute per picomole of P450 | Substrate disappearance after 60 min incubation vs control (rat CYP2D1; rat CYP2D1, 10 μM, 50 pmol/mL P450, p < 0.05): statistically significant disappearance | brain-to-plasma partition coefficient (Ri) ([2]; 5 mg/kg i.v., AUC0–1440 min brain/plasma): 10.1 | AUC0–1440 min (plasma) ([2]; 5 mg/kg i.v.): 141.8 µg·min/mL | maximal total brain concentration ([2]; 10 mg/kg i.v.): approximately 5 μg/g | brain-to-plasma partition coefficient (Ri) ([2]; 10 mg/kg i.v., AUC0–1440 min brain/plasma): 9.6 | AUC0–1440 min (plasma) ([2]; 10 mg/kg i.v.): 258.0 µg·min/mL | Vss ([2]; Table 4, secondary parameter from NONMEM empirical Bayes estimates, i.v., rats): 622 mL/min/kg | signs of toxicity ([2]; i.v. 5 or 10 mg/kg): did not show any signs of toxicity | brain-to-plasma partition coefficient (Ri) ([2]; overall, dose not specified): ~ 10 | CL [2, 6]: 1.34 (9.3) L/h/kg | Q [2, 6]: 7.8 (19.9) L/h/kg | Vc [2, 6]: 8.09 (13.6) L/kg | Vp [2, 6]: 27.9 (10.5) L/kg | t1/2 (elimination half-life) ([2]; secondary parameter from NONMEM empirical Bayes estimates, i.v., rats): 19.2 h | maximal DA elevation relative to basal ([3]; 5 mg/kg i.v.): 1.6 fold | time of maximal DA increase postdose ([3]; 5 mg/kg i.v.): 20 min | maximal increase of DA ([3]; 5 mg/kg i.v.): 159 % of the basal values | time DA levels remained significantly elevated above basal ([3]; 5 mg/kg i.v.): up to 1 h | maximal DA elevation relative to basal ([3]; 10 mg/kg i.v.): 2.7 fold | time of maximal DA increase postdose ([3]; 10 mg/kg i.v.): 30 min | maximal increase of DA ([3]; 10 mg/kg i.v.): 274 % of the basal values | time DA levels remained significantly elevated above basal ([3]; 10 mg/kg i.v., whole 6 h experiment): ≥ 6 h | effect on cocaine-induced DA elevation ([3]; GA2-50 + cocaine, 5 mg/kg of each i.v., simultaneous administration): did not have significant effect on the DA elevation induced by cocaine | Ki (NET): 2.13 ± 0.16 µM | Ki (muscarinic M1 receptors): 4.02 ± 0.592 µM | Ki (histamine H1 receptors): 0.218 ± 0.0155 µM | IC50 (DA uptake): 0.0207 ± 0.00285 µM
